Assay results reported in ChEMBL document CHEMBL1821604, “Anticancer activity and cDNA microarray studies of a (RS)-1,2,3,5-tetrahydro-4,1-benzoxazepine-3-yl]-6-chloro-9H-purine, and an acyclic (RS)-O,N-acetalic 6-chloro-7H-purine” (Eur J Med Chem, 2011).
pIC50: −log10 of the molar value.

Experiments:
[1] = test system: MCF7; experiment: Upregulation of MGC32020 gene expression in human MCF7 cells at IC50 after 48 hrs by cDNA microarray technique relative to control; format: functional
[2] = test system: MCF7; experiment: Cell cycle arrest in human MCF7 cells assessed as accumulation at S phase at IC50 after 48 hrs using annexin V-FITC and propidium iodide staining based FACS analysis; format: functional
[3] = test system: MCF7; experiment: Induction of apoptosis in human MCF7 cells assessed late apoptotic cells at IC50 after 48 hrs using annexin V-FITC staining by flow cytometry; format: functional
In short: (§1)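 Cells exposed 48 h to the compound at its IC₅₀ concentration, with 0.5% DMSO-only cells as control. Stained with annexin V-FITC plus propidium iodide, then flow cytometry. Gating: annexin+/PI− = early apoptotic; annexin+/PI+ = late apoptotic; PI only = dead/necrotic; double-negative = viable.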

[4] = test system: MCF7; experiment: Down regulation of GBP1 gene expression in human MCF7 cells at IC50 after 48 hrs by cDNA microarray technique relative to control; format: functional
In short: (§2)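 Cells (8 × 10⁶) were cultured in DMEM with 10% heat-inactivated FBS at 37 °C under 5% CO₂. They were exposed for 48 h to compound at its IC₅₀, with DMSO-treated parallel cultures as controls (final DMSO ≤0.1% v/v). Total RNA was isolated by trizol/chloroform phase separation, RNeasy column cleanup and on-column DNase, then quantified by OD260/OD280. Expression was profiled by cDNA microarray relative to control.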

[5] = test system: HT-29; experiment: Cell cycle arrest in human HT-29 cells assessed as accumulation at G2/M phase at IC50 after 48 hrs using […] propidium iodide staining based FACS analysis; format: functional
[6] = test system: HT-29; experiment: Cytotoxicity against human HT-29 cells after 6 days by SRB colorimetric assay; format: functional, cell-based; conditions: HT-29, 144 h
[7] = test system: MCF7; experiment: Induction of apoptosis in human MCF7 cells assessed early apoptotic cells at IC50 after 48 hrs using annexin V-FITC staining by flow cytometry; format: functional; in short: as §1
[8] = test system: HT-29; experiment: Cell cycle arrest in human HT-29 cells assessed as accumulation at G0/G1 phase at IC50 after 48 hrs using […] propidium iodide staining based FACS analysis; format: functional
[9] = test system: HT-29; experiment: Down regulation of HAS2 gene expression in human HT-29 cells at IC50 after 48 hrs by cDNA microarray technique relative to control; format: functional; in short: as §2
[10] = Cytotoxicity against rat IEC-6 cells after 6 days by SRB colorimetric assay; format: cell-based; conditions: IEC-6, 144 h
[11] = test system: MCF7; experiment: Down regulation of IL1F9 gene expression in human MCF7 cells at IC50 after 48 hrs by cDNA microarray technique relative to control; format: functional; in short: as §2
[12] = test system: MCF7; experiment: Induction of apoptosis in human MCF7 cells assessed necrotic cells at IC50 after 48 hrs using annexin V-FITC staining by flow cytometry; format: functional; in short: as §1
[13] = test system: MCF7; experiment: Induction of apoptosis in human MCF7 cells assessed viable cells at IC50 after 48 hrs using annexin V-FITC staining by flow cytometry; format: functional; in short: as §1
[14] = test system: MCF7; experiment: Cell cycle arrest in human MCF7 cells assessed as accumulation at G2/M phase at IC50 after 48 hrs using annexin V-FITC and propidium iodide staining based FACS analysis; format: functional
[15] = Therapeutic index, ratio of IC50 for human MCF10A cells to IC50 for human MCF7 cells; format: cell-based; conditions: MCF10A cells (normal) versus MCF7 cells (cancer), read-out: Ratio IC50
In short: (§3)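 Each cell line grown in DMEM with 10% FBS, 37 °C, 5% CO₂. Cells seeded and allowed 24 h, then drug added in medium (≤0.1% v/v DMSO). Medium and drug renewed at day 3, cells kept 3 more days. Sulforhodamine-B read at 492 nm. IC₅₀ taken from semilog dose-response curves by linear interpolation, triplicate wells, at least twice. Index = IC₅₀ normal line / IC₅₀ cancer line.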

[16] = test system: HT-29; experiment: Cell cycle arrest in human HT-29 cells assessed as accumulation at S phase at IC50 after 48 hrs using […] propidium iodide staining based FACS analysis; format: functional
[17] = test system: MCF-10A; experiment: Cytotoxicity against human MCF10A cells after 6 days by SRB colorimetric assay; format: cell-based; conditions: 144 h
[18] = test system: HT-29; experiment: Induction of apoptosis in human HT-29 cells assessed late apoptotic cells at IC50 after 48 hrs using annexin V-FITC staining by flow cytometry; format: functional; in short: as §1
[19] = test system: HT-29; experiment: Induction of apoptosis in human HT-29 cells assessed early apoptotic cells at IC50 after 48 hrs using annexin V-FITC staining by flow cytometry; format: functional; in short: as §1
[20] = test system: HT-29; experiment: Induction of apoptosis in human HT-29 cells assessed necrotic cells at IC50 after 48 hrs using annexin V-FITC staining by flow cytometry; format: functional; in short: as §1
[21] = test system: MCF7; experiment: Cell cycle arrest in human MCF7 cells assessed as accumulation at G0/G1 phase at IC50 after 48 hrs using annexin V-FITC and propidium iodide staining based FACS analysis; format: functional
[22] = Therapeutic index, ratio of IC50 for rat IEC-6 cells to IC50 for human HT-29 cells; format: cell-based; conditions: IEC-6 cells (normal) versus HT-29 cells (cancer), read-out: Ratio IC50; in short: as §3
[23] = test system: HT-29; experiment: Induction of apoptosis in human HT-29 cells assessed viable cells at IC50 after 48 hrs using annexin V-FITC staining by flow cytometry; format: functional; in short: as §1
[24] = test system: MCF7; experiment: Upregulation of HOXB2 gene expression in human MCF7 cells at IC50 after 48 hrs by cDNA microarray technique relative to control; format: functional
[25] = test system: HT-29; experiment: Upregulation of LAMP3 gene expression in human HT-29 cells at IC50 after 48 hrs by cDNA microarray technique relative to control; format: functional
[26] = test system: HT-29; experiment: Down regulation of FLOT1 gene expression in human HT-29 cells at IC50 after 48 hrs by cDNA microarray technique relative to control; format: functional; in short: as §2
[27] = test system: HT-29; experiment: Down regulation of BENE gene expression in human HT-29 cells at IC50 after 48 hrs by cDNA microarray technique relative to control; format: functional
In short: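 8 × 10⁶ cells exposed 48 h to compound at its IC50 concentration; total RNA isolated with trizol/chloroform and RNeasy columns including on-column DNase step; RNA quantified by OD 260/280; DMSO-treated cultures as control.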

[28] = test system: HT-29; experiment: Down regulation of RXRB gene expression in human HT-29 cells at IC50 after 48 hrs by cDNA microarray technique relative to control; format: functional
[29] = test system: HT-29; experiment: Down regulation of TMED9 gene expression in human HT-29 cells at IC50 after 48 hrs by cDNA microarray technique relative to control; format: functional
[30] = test system: HT-29; experiment: Down regulation of EML2 gene expression in human HT-29 cells at IC50 after 48 hrs by cDNA microarray technique relative to control; format: functional; in short: as §2
[31] = test system: HT-29; experiment: Down regulation of LOC203427 gene expression in human HT-29 cells at IC50 after 48 hrs by cDNA microarray technique relative to control; format: functional
[32] = test system: MCF7; experiment: Down regulation of FBXL7 gene expression in human MCF7 cells at IC50 after 48 hrs by cDNA microarray technique relative to control; format: functional; in short: as §2
[33] = test system: MCF7; experiment: Upregulation of FLJ14075 gene expression in human MCF7 cells at IC50 after 48 hrs by cDNA microarray technique relative to control; format: functional
[34] = test system: HT-29; experiment: Down regulation of GK001 gene expression in human HT-29 cells at IC50 after 48 hrs by cDNA microarray technique relative to control; format: functional; in short: as §2

| Structure (SMILES) | Activity [2] [%] | Activity [3] [%] | fold change (FC) [4] | Activity [5] [%] | pIC50 [6] | Activity [7] [%] | Activity [8] [%] | pIC50 [10] | Activity [12] [%] | Activity [13] [%] | Activity [14] [%] | selectivity ratio [15] | Activity [16] [%] | pIC50 [17] | Activity [18] [%] | Activity [19] [%] | Activity [20] [%] | Activity [21] [%] | selectivity ratio [22] | Activity [23] [%] | other results |
| --- | --- | --- | --- | --- | --- | --- | --- | --- | --- | --- | --- | --- | --- | --- | --- | --- | --- | --- | --- | --- | --- |
| COC(CN(c1ccccc1CO)S(=O)(=O)c1ccccc1[N+](=O)[O-])n1cnc2ncnc(Cl)c21 (racemic) | 23.94 | 48.49 | -2.01 | 12.7 | 5.48 | 6.36 | 71.58 | 4.92 | 24.79 | 20.36 | 10.98 | 1.92 | 10.5 | 5.21 | 15.64 | 21.1 | 8.33 | 65.09 | 3.69 | 54.93 | fold change (FC) [1]: 2.09; fold change (FC) [9]: -2.01; fold change (FC) [11]: -2.17; fold change (FC) [24]: 2.74 |
| O=C(OCC1c2ccccc2-c2ccccc21)N1CC(n2cnc3c(Cl)ncnc32)OCc2ccccc21 (racemic) | 22.43 | 72.81 | -2.02 | 14.9 | 5.47 | 7.27 | 74.68 | 5.00 | 14.85 | 5.07 | 13.18 | 3.19 | 14.7 | 5.67 | 13.63 | 18.07 | 8.61 | 64.39 | 2.99 | 59.69 | fold change (FC) [25]: 2.91; fold change (FC) [26]: -2.19; fold change (FC) [27]: -2.14; fold change (FC) [28]: -2.1; fold change (FC) [29]: -3.95; fold change (FC) [30]: -2.82; fold change (FC) [31]: -2.13; fold change (FC) [32]: -2.86; fold change (FC) [33]: 4.84; fold change (FC) [34]: -2.03 |
